Data published in the EternaBench riboswitch data.

Tested on: MS2 coat protein
Test: apparent Kd, MS2 coat protein; higher = weaker binding; RNA-MaP array; FMN 200 µM where present
Method in brief: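 Apparent Kd: the median of filtered binding-curve fits from single clusters. Designs were transcribed on Illumina sequencing-chip clusters by stalled E. coli RNA polymerase and titrated with SNAP-549-labelled MS2 coat protein from 0.7 or 1.5 nM, doubling to 3 µM, in 100 mM Tris-HCl pH 7.5, 80 mM KCl, 4 mM MgCl2, BSA, DTT, yeast tRNA and Tween-20. Each series ran without and then with constant ligand, and green signal was normalised to red-channel RNA signal and control-cluster median Fmax.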

[1] = designed as: OFF switch for flavin mononucleotide, no ligand
[2] = ligand present: flavin mononucleotide, designed as: OFF switch for flavin mononucleotide
[3] = designed as: ON switch for flavin mononucleotide, no ligand
[4] = ligand present: flavin mononucleotide, designed as: ON switch for flavin mononucleotide

Sequence | apparent Kd [1] [nM] | apparent Kd [2] [nM] | apparent Kd [3] [nM] | apparent Kd [4] [nM]
UGGCCGAAGUUAGGAUAUUGGUUAGGGACGGACUAAGAAGGAGCACAUACAUGAGGAUCACCCAUGUUAGAAGGUUGUCCUCCA | 15.5 | 13.7 |  | 
UUACAGUACAGGUAGGAUAUGUAGGGUGGUACAUGAGGAUCACCCAUGUAUCCACCCUUCGAACGGCAGAAGGGCCCGUCACUGC |  |  | 22 | 15.4
CUCAGACAUGAGGAUCACCCAUGUGAGGAUAUGAUGCGAUCGUCGAAAGACGAUAGCAUCAGAAGGUACAAAUG | 53.1 | 40.5 |  | 
AACGAGGCAGGAUAUACAUGAGGAUCACCCAUGUGCUUGCAUGGCGUGGGAAGUCAACGUAGAAGGGCCAUGCC | 75.7 | 89.4 |  | 
GUGGUUGUCGUAGGAUAUGUAGGAUAUUCCUACAUGAGGAUCACCCAUGUUCGCAUGGAAGAAGGACGGAAGGACGAUGACCAA |  |  | 306 | 125
AAGGCGGCUCAGGCCGAGUUUCGCAGAAGGGCACAUGAGGAUCACCCAUGUACCUGGUCUGAUGUGCAGGAUAUGUGAGUCAGC | 5.6 | 10.4 |  | 
UGUAUGGACAGAGGAUAUACAGAUAGGAUCUACUAUCAAACAGUCCUUACAUGAGGAUCACCCAUGUAGAAGGCUGUCCAUACU | 19.4 | 85.8 |  | 
UCAUAAAUUCGAGGAUAUCGGUGAUAAAGAAGACGAGAAGGCGAUUAGAGAGAGAUGUUUAUAGACAUGAGGAUCACCCAUGUU |  |  | 30 | 24.8
AAGAGACAUCAGAAGGGAACCCAAACGCGCGGUUCAGGAUAUGAGAUCUUAUGUAGUUCGACAUGAGGAUCACCCAUGUCCGCG |  |  | 101 | 8.22
AGUAAGAUGCAGAAGGUGUUAGCUAGAGCUACGACAUGAGGAUCACCCAUGUACAAAAGCCCGUACAAGGAUAUGCAUCUUACA |  |  | 4.46 | 4.21
AAGGAUAGAGGAUAUACAUAGAUACAGAUUCAUGUAGAAUUACAUGAGGAUCACCCAUGUAGAAGGCUAUCCUA | 635 | 29 |  | 
GUUGUGUGAGGAUAUGCCUGGCCGUGUGGCCGGUUUGGGUGGCAGAAGGUACAUGAGGAUCACCCAUGUACGGG | 105 | 107 |  | 
CUUUUGUGAGGAUAUCAGUAGUAAAUAAAUAAAAUUACUACUGAGAAGGCACAUGAGGAUCACCCAUGUUCCUU | 14.7 | 28.4 |  | 
GUCAGCUCGUGAGGAUAUACAACACUGCUUCGGCAGUGUAUUAAGAUCACAUGAGGAUCACCCAUGUAGAAGGCACGAGCUAAU | 15.9 | 267 |  | 
CGCUCUAUAUAUAAGGCAAGAAUCAGAAGGCGUUACAUGAGGAUCACCCAUGUUUUGUAUAGUAACGAGGAUAUGAUAUGAGCG | 15.3 | 15.1 |  | 
UUUUUGUGAGGAUAUGGAAUAUCUUCUAUUUAUUAUUAAUUCCAGAAGGCACAUGAGGAUCACCCAUGUAUUUU | 19.9 | 25.2 |  | 
GGAUGACAAAGUCAUCCAAUACGAACAUGAGGAUCACCCAUGUAGGAUAUCGUACUCAAAGAGUACGAGAAGGACAUGUGCCUU | 37.6 | 236 |  | 
AAUCGAUGAUCAGGAUAUGUGGAGCCUCUAAGCGAAGAGGCGUACAUGAGGAUCACCCAUGUGACACAGAAGGGAUACAUGCGG |  |  | 64.2 | 8.2
CGAUCGUUGCAGAAGGUUAUAAUUUUAUCUACAUGUUUAACAUGAGGAUCACCCAUGUUUUUGAUGAAGGAUAUGCAAGGGUCG | 6.88 | 7.12 |  | 
AAGGAAACCACAGGAUAUGGCUAGAAUAUCUAGCCAGAAGGGUGGUCGAAACCAUGUAAAUACAUGAGGAUCACCCAUGUGUCC |  |  | 345 | 378
GUACAACAUGAGGAUCACCCAUGUAUAUAUAUACGAGGAUAUGCAUGUACGAAAGUAUAUGCAGAAGGCGUUGUAC |  |  | 127 | 30.2
GGGCUCGGUGUGAGGAUAUUGGGUCUGAAAGGGCUCGAGAAGGCACAUGAGGAUCACCCAUGUAAGCUGGGUCU | 42.7 | 37.3 |  | 
AUUGGUGGUGUAGGAUAUAACAGCAGCUGUGGUACCGUGUGUUAAGGACAUGAGGAUCACCCAUGUUAGAAGGACACUGUCCAG | 436 | 75.8 |  | 
AGCUGGUGACAGCAUCGAGCUAAACAUGAGGAUCACCCAUGUAGAAGGCUGUACGGUUACCGUACAGAGGAUAUACAUAGCUCG | 6.11 | 6.3 |  | 
UGGUACUAGGGAGGAUAUGGGAAGAUACAUGAGGAUCACCCAUGUUUAAGAAUGACGAGAGGCAACUAGAAGGCCCUAGUACCU |  |  | 328 | 25.9
AGGUGACAUGAGGAUCACCCAUGUAAGGAUAUACGGUUAGUGGAGAGAGGGAAAAGAGGUAGAAGGUACGGAGC | 266 | 142 |  | 
UGGCUACAUGAGGAUCACCCAUGUCAGGAUAUGCCGUUGGAUUGCCUUCGUCGUUCGGGUAGAAGGGACUGCGU | 30.3 | 27.5 |  | 
CCUCGACAUGAGGAUCACCCAUGUAAGGAUAUUCUAGGACGUGUUUUUCGUAGCUUUAGAAGAAGGUGCAGGUU | 49.5 | 175 |  | 

Sequence | apparent Kd [1] [nM] | apparent Kd [2] [nM] | apparent Kd [3] [nM] | apparent Kd [4] [nM]
ACAGGAAACACAGGAUAUGAGCGAAAUAGAGACAUGAGGAUCACCCAUGUACCGUAGAGAACCGGUCAGAAGGGUGACUCCCGU |  |  | 25.4 | 18.9
AGUGCCUCGAGAGGAUAUAUACAUGAGGAUCACCCAUGUAACGAGGUGGAAACACCUCGAAAUGUAUAGAAGGCUCGAGGCACA | 28.4 | 50 |  | 
GCCAUCAUAUGAGGAUAUGACACCGAAACGGUGUCAGAAGGCAUGUCGAUAGACAUGAGGAUCACCCAUGUAUUAAUGAUGGCA |  |  | 1090 | 95.1
AUCGAGUAAGGAUAUACAUGAGGAUCACCCAUGUCCGUGAGGUAAGUUUGUGUCCGGCGUAGAAGGUACUGCAU | 52.1 | 121 |  | 
GCGCAAACGCCAAAAGGCGAAAUUACAUGAGGAUCACCCAUGUAGGAUAUCGAUUGCUUUGCAGUCGAGAAGGACAUGAUGCGC | 19.2 | 23.9 |  | 
AGUCGGAGCGGAGGAUAUACAUGAGGAUCACCCAUGUAAUAAAGUGAAGCCUGGAAACAGGCAAUGUAGAAGGCUGCUCCGACA | 11 | 74.8 |  | 
UACCUCUCAGGAUAUGAGCAGCAGGACAUGAGGAUCACCCAUGUUAUAUAGGGUCCUGGUUUAGAAGGGAGCGAAU | 26 | 28.1 |  | 
UAUGGUUAAGUCAGGAUAUACGUGCAGUUUUCUGAGUAGAAGGGACAUGAGGAUCACCCAUGUAUGGUAGUGUU | 72.2 | 73.6 |  | 
UGUUGUAUUACAGGAUAUCUAUGAUUAUUAUUUAGAGAAGGGUAUUCACAUGAGGAUCACCCAUGUAUAUACGAGGAAGUUGUG |  |  | 40.7 | 48.7
UCCUUGGUACAGAAGGACCGAGCUCCGUAGCAGGUAGGAUAUGUACAUGAGGAUCACCCAUGUCAGCGGUAAUUGCCAGUAUAC | 54.6 | 27.7 |  | 
GUCAGCUCGUGAGGAUAUACAUGAUAGAUCGAUUAAUUAAUUAAUUUAACAUGAGGAUCACCCAUGUAGAAGGCACGAGCUGAU | 57.2 | 46.6 |  | 
ACUUGUUACUUAAUCAUUGAUUUGUAGGAUAUACGUACAUGAGGAUCACCCAUGUUACAUGGUAUGUAGAAGGACAUCUAAUUU | 11 | 11.2 |  | 
AAUUAAUUAAUACAUGAGGAUCACCCAUGUAAUUAUUAGAUCAAGGAUAUCAGCUCGAAUAGAGCUGAGAAGGUGAUCACAUGU |  |  | 475 | 111
CCAUCGUGUGUGAGGAUAUGCUGGACCUUGGUUCAGCAGAAGGCACAUGAGGAUCACCCAUGUGAAUACGGUGG | 18.9 | 32.3 |  | 
AGCUAGUCAGGAUAUACGAACAUGUCAAAAGACGUGAAGGGACAUGAGGAUCACCCAUGUAGAAGGGACUAGCC | 26.7 | 170 |  | 
CGAGAUACGCUCGUCCGAAAGGGACAUGAGGAUCACCCAUGUAGAAGGCGAUGCGCAACUCGCAUUGAGGAUAUAUACUGCAGA | 5.78 | 5.89 |  | 
CUUUUGUGAGGAUAUCAGUAGUAAAAUAAUAAUAUUACUACUGAGAAGGCACAUGAGGAUCACCCAUGUUCCUC | 40.5 | 267 |  | 
AAUAACAGAGGAUAUACUGUUUUAUGUGUUUGUUAUUUUGAACAUGAGGAUCACCCAUGUAGAAGGCUGAUUGA | 50 | 44.9 |  | 
CCGCAAAUGCAGGAUAUCGUAUCGGAUACGAUACGAGAAGGGCAUACAUGAGGAUCACCCAUGUGUCCUAGCGG | 16.6 | 35.2 |  | 
CCUUUGAAGAUCCUAGUUUUCGACAUGAGGAUCACCCAUGUGCAGGAUAUCGUGCCAGUGCUGUGCGAGAAGGGCAGUCUCUGC | 63.2 | 70.9 |  | 
UACGGACAUGAGGAUCACCCAUGUGAGGAUAUCGAUAACGAUAGCAUAAUAUAAUCGGCGAGAAGGCACAGCGU | 32.7 | 40.9 |  | 
GUAGUACAUGAGGAUCACCCAUGUGUGGGCGCAUGAGGAUAUGUCCGUACCUGGCGUACGAUAGAAGGCAUGGUGC |  |  | 52.8 | 29.3
GGAGACCUCACAGGAUAUGCUGGACUUUGUCCAGCAGAAGGGUGAACACAUGAGGAUCACCCAUGUGGUCUCCAAAUAUUUAAU |  |  | 816 | 74.2
UGCAGACGAGGAUAUGAUCAAUAAUACAUGAGGAUCACCCAUGUAAUACUGAUCCAUGGAUCAGAAGGCGUCUGCU | 16.2 | 24.6 |  | 
GUGCAAUGAGGAUAUACGUUGGUGAACAUCUGUGUGCUCCUACAUGAGGAUCACCCAUGUAGAAGGCAUGUCAC | 11.4 | 17.1 |  | 
GGGCCGUAGUAGAAGGGAUAUACGAUAGGUAUAUCAGGAUAUACAUGAGGAUCACCCAUGUUCUUACAGUGAUAGUCCUCCCUA | 28.4 | 65.8 |  | 
UGGAACGUGUCAGGAUAUACAUGAGGAUCACCCAUGUAUAGGAAAUAGGCAGGGUCUCUUGCAUAGUAGAAGGGACGCGAUUGC | 6.58 | 7.75 |  | 
